Experimental data from ChEMBL document CHEMBL1133632, “A new class of antituberculosis agents” (2000).
In brackets after ≈: the same amount, converted by molar mass.

test system: Mycobacterium tuberculosis; assay: Activity against Mycobacterium tuberculosis (H37Rv) using the standard BACTEC radiometric growth assay; format: functional; settings: not given
In short: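 BACTEC radiometric MIC against M. tuberculosis H37Rv. Compounds in DMSO (1 mg/mL stock), final 50, 25, 12.5, 6.25, 3.0, 1.5 µg/mL. Inoculum 0.1 mL of a 1.0 McFarland suspension. Controls: DMSO direct control and 1:100 organism dilution. Incubated 37 °C, growth index read daily until the 1:100 control reached 30. MIC = lowest concentration with 1-day GI change below the 1:100 control.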

For `CCCCCCCCC[S+]([O-])CC(N)=O` (single isomer, unassigned), which MIC is on record?
The MIC was 25 µg/mL (≈ 107 µM).

same assay, conditions: Mycobacterium tuberculosis; read-out: MIC

For `CCCCCCCCS(=O)(=O)NS(C)(=O)=O`, which MIC is on record?
The MIC was over 25 µg/mL.

How did the MIC turn out when `NNC(=O)c1ccncc1` [ISONIAZID] was run?
The MIC was 0.1 µg/mL (≈ 0.729 µM).

Which MIC does the source give for `CCCCCCCCS(=O)(=O)NC(N)=O` here?
The MIC was over 25 µg/mL.

With `CCCCCCC/C=C\S(=O)(=O)CC(N)=O` as the compound, how does the MIC read?
The MIC was 12.5 µg/mL (≈ 50.5 µM).

With `CCCCCCCCS(=O)(=O)CC(N)=O` as the compound, how does the MIC read?
Its MIC is 6.25 µg/mL (≈ 26.6 µM).

How did the MIC turn out when `CCCCCCCCC[S+]([O-])CC(N)=O` (racemic) was run?
Its MIC is 25 µg/mL (≈ 107 µM).

For `CCOCCOCCS(=O)(=O)CC(N)=O`, which MIC is on record?
The MIC was over 25 µg/mL.

How did the MIC turn out when `CCCCCCCCCCCCS(=O)(=O)CC(N)=O` was run?
The MIC was 12.5 µg/mL (≈ 42.9 µM).

With `CCCCCCCCC[S+]([O-])CC(=O)OC` (single isomer, unassigned) as the compound, how does the MIC read?
Its MIC is over 25 µg/mL.

How did the MIC turn out when `CCCCCCC/C=C/S(=O)(=O)CC(N)=O` was run?
The MIC was 12.5 µg/mL (≈ 50.5 µM).

Which MIC does the source give for `CCCCCCCCCCS(=O)(=O)C(C)C(N)=O` (stereo unspecified) here?
The MIC was over 25 µg/mL.

For `NC(=O)CS(=O)(=O)CCCCc1ccccc1`, which MIC is on record?
The MIC was over 25 µg/mL.

Which MIC does the source give for `CCCCCCCCCCS(=O)(=O)CCC(N)=O` here?
Its MIC is over 25 µg/mL.

Which MIC does the source give for `CC(C)CCCCCCCS(=O)(=O)CC(N)=O` here?
Its MIC is 1.5 µg/mL (≈ 5.69 µM).

With `CCCCCCCCCC[S+]([O-])CC(N)=O` (stereo unspecified) as the compound, how does the MIC read?
The MIC was 6.25 µg/mL (≈ 25.3 µM).

Which MIC does the source give for `NC(=O)CS(=O)(=O)CCCCCc1ccccc1` here?
Its MIC is 12.5 µg/mL (≈ 46.4 µM).

For `CCCCCCCCC[S+]([O-])CC(=O)OC` (racemic), which MIC is on record?
The MIC was over 25 µg/mL.

For `CCCCCCCCCCP(=O)([O-])CC(N)=O.[K+]`, which MIC is on record?
Its MIC is over 50 µg/mL.

With `CCCCCCCCS(=O)(=O)CC(=O)O` as the compound, how does the MIC read?
The MIC was over 25 µg/mL.

For `NC(=O)CS(=O)(=O)CCCCCCc1ccccc1`, which MIC is on record?
The MIC was 12.5 µg/mL (≈ 44.1 µM).

`CCCCCCCCS(=O)(=O)CC(=O)OC` was tested. Which MIC did it give?
Its MIC is over 25 µg/mL.

With `CCCCCCCC[S+]([O-])CC(=O)OC` (stereo unspecified) as the compound, how does the MIC read?
The MIC was 12.5 µg/mL (≈ 53.3 µM).

For `CCCCCCCC[S+]([O-])CC(=O)OCc1ccccc1` (stereo unspecified), which MIC is on record?
Its MIC is 6.25 µg/mL (≈ 20.1 µM).

With `CCCCCCCCCCS(=O)(=O)CC(N)=O` as the compound, how does the MIC read?
Its MIC is 1.5 µg/mL (≈ 5.69 µM).

For `CN[C@@H]1[C@H](O[C@H]2[C@H](O[C@H]3[C@H](O)[C@@H](O)[C@H](N=C(N)N)[C@@H](O)[C@@H]3N=C(N)N)O[C@@H](C)[C@]2(O)C=O)O[C@@H](CO)[C@H](O)[C@H]1O` [STREPTOMYCIN], which MIC is on record?
The MIC was 2 µg/mL (≈ 3.44 µM).

For `CC(C)CCCC(C)CCS(=O)(=O)CC(N)=O` (stereo unspecified), which MIC is on record?
Its MIC is 6.25 µg/mL (≈ 23.7 µM).

`NC(=O)c1cnccn1` [PYRAZINAMIDE] was tested. Which MIC did it give?
The MIC was 100 µg/mL (≈ 812 µM).

Which MIC does the source give for `CCCCCCCCS(=O)(=O)NS(N)(=O)=O` here?
Its MIC is over 25 µg/mL.

`CCCCCCCCCCCCCCCCCCS(=O)(=O)CC(N)=O` was tested. Which MIC did it give?
Its MIC is over 50 µg/mL.

How did the MIC turn out when `CC[C@@H](CO)NCCN[C@@H](CC)CO` [ETHAMBUTOL] was run?
Its MIC is 2 µg/mL (≈ 9.79 µM).

For `C=C/C(C)=C/[C@@]1(C)SC(=O)C(C)=C1O` [THIOLACTOMYCIN], which MIC is on record?
Its MIC is 25 µg/mL (≈ 119 µM).

With `CCCCCCS(=O)(=O)CC(N)=O` as the compound, how does the MIC read?
Its MIC is over 50 µg/mL.

How did the MIC turn out when `CCCCCCCCCCOCC(N)=O` was run?
Its MIC is over 25 µg/mL.

With `CCCCCCCS(=O)(=O)CC(N)=O` as the compound, how does the MIC read?
Its MIC is over 25 µg/mL.

Which MIC does the source give for `CO[C@H]1/C=C/O[C@@]2(C)Oc3c(C)c(O)c4c(O)c(c(/C=N/N5CCN(C)CC5)c(O)c4c3C2=O)NC(=O)/C(C)=C\C=C\[C@H](C)[C@H](O)[C@@H](C)[C@@H](O)[C@@H](C)[C@H](OC(C)=O)[C@@H]1C` [RIFAMPIN] here?
The MIC was 2 µg/mL (≈ 2.43 µM).

Which MIC does the source give for `CCCCCCCCS(=O)(=O)CC(=O)OCc1ccccc1` here?
The MIC was 12.5 µg/mL (≈ 38.3 µM).

`CCCCCCCCCS(=O)(=O)CC(N)=O` was tested. Which MIC did it give?
Its MIC is 3 µg/mL (≈ 12 µM).

How did the MIC turn out when `CCCCCCCCCCSCC(N)=O` was run?
Its MIC is 25 µg/mL (≈ 108 µM).

For `CCCCCCCCC[S@@+]([O-])CC(N)=O`, which MIC is on record?
Its MIC is 25 µg/mL (≈ 107 µM).

For `C/C=C/C/C=C/CCC(=O)[C@H]1O[C@H]1C(N)=O` [CERULENIN], which MIC is on record?
Its MIC is 1.5 µg/mL (≈ 6.72 µM).
